Results of several laboratories.
Lines come from different studies, so protocols differ.
Target: Vascular endothelial growth factor receptor 1 (FLT1, Homo sapiens, UniProt P17948)

`c1cnn2ncc(-c3ccnc(N4CCC45COC5)n3)c2c1` has a remaining binding of 87% (binding; 1 µM).
`Cc1nc(N2CC[C@@H](O)C2)ncc1-c1cc(C(F)(F)F)cc2[nH]ncc12` gave a remaining binding of 100% (cell-free assay, competition with immobilised ligand; 1 µM).
With `O=C(Nc1c[nH]nc1C(=O)NC1CCNCC1)c1cc(F)cc(F)c1` the remaining binding was 63% (binding, competition with immobilised ligand; 1 µM).
`CC1=C(C#N)[C@@H](c2ccc3[nH]nc(C)c3c2)C(C#N)=C(c2ccc(Cl)cc2)N1` has a remaining binding of 100% (cell-free assay, competition with immobilised ligand; 1 µM).
With `CN(C)c1nccc(-c2cnn3ncccc23)n1` the remaining binding was 100% (binding; 1 µM).
With `O=C(NCc1ncc(C(F)(F)F)cc1Cl)c1ccc2c(c1)C1(CCS(=O)(=O)CC1)[C@@H](C1CC1)N2S(=O)(=O)c1ccc(F)cc1` the remaining binding was 82% (cell-free assay, competition with immobilised ligand; 1 µM).
`O=C(c1ccc(Nc2ncc(Cl)c(-c3ccc(Cl)s3)n2)cc1)N1CCC(N2CCCC2)CC1` gave a remaining binding of 1.2% (binding, competition with immobilised ligand; 1 µM).
`CS(=O)(=O)c1cc(C2(NC(=O)c3cncc4c3cnn4-c3ccc(F)cc3)CC2)ccn1` gave a remaining binding of 100% (cell-free assay, competition with immobilised ligand; 1 µM).
`CN(C)c1nccc(-c2cnc3ncccn23)n1` gave a remaining binding of 100% (binding; 1 µM).
`C[C@@H](c1ccc(-n2cnc3c(N)ncnc32)cc1)N1CCc2nn(C)c(Cc3ccccc3)c2C1=O` gave a remaining binding of 81% (binding, competition with immobilised ligand; 0.1 µM).
`F[C@@H]1CCN(c2nccc(-c3cnn4ncccc34)n2)C1` gave a remaining binding of 100% (binding; 1 µM).
For `c1cncc(-c2cccc(Nc3nccc(NC4CCCCC4)n3)c2)c1`, the remaining binding was 71% (binding, competition with immobilised ligand; 10 µM).
`CN(C(=O)c1ccccc1)c1cc(N(C)c2ccc3c(c2)CCc2ccc(C(=O)NCCN4CCOCC4)cc2C3=O)ccc1F` has a remaining binding of 85% (cell-free assay, competition with immobilised ligand; 1 µM).
`O=C(c1ccc(Nc2nccc(-c3cc4ccccc4s3)n2)cc1)N1CCC(N2CCCC2)CC1` has a remaining binding of 46% (binding, competition with immobilised ligand; 1 µM).
`N[C@H]1CCN(c2nccc(-c3cnn4ncccc34)n2)C1` gave a remaining binding of 99% (binding; 1 µM).
`C=CC(=O)N1CCC(C(=O)NCC(=O)N2CCN(c3nc(-c4cnc(N)nc4C(F)F)nc(N4CCOCC4)n3)CC2)CC1` has a remaining binding of 99% (binding, competition with immobilised ligand; 1 µM).
`C[C@H]1CCN(c2nccc(-c3cnn4ncccc34)n2)C1` has a remaining binding of 100% (binding; 1 µM).
`CCOC(=O)c1cc2cc(-c3cc(C(=O)NCc4ccc(C(=O)O)cc4)nn3C)ccc2[nH]1` has a remaining binding of 97% (cell-free assay, competition with immobilised ligand; 0.1 µM).
`CCN(CC)CCCCNc1ncc2cc(-c3cc(OC)cc(OC)c3)c(NC(=O)NC(C)(C)C)nc2n1` gave a remaining binding of 8% (cell-free assay, competition with immobilised ligand; 1 µM).
For `Cc1cc(NC(=O)c2cccc(S(F)(F)(F)(F)F)c2)cc(-n2ccn3nc(-c4cccnc4)cc23)c1`, the remaining binding was 100% (cell-free assay, competition with immobilised ligand; 1 µM).
For `O=C(c1ccc(Nc2ncc(Cl)c(-c3cc4ccccc4s3)n2)cc1)N1CCC(N2CCCC2)CC1`, the remaining binding was 6.2% (binding, competition with immobilised ligand; 1 µM).
`CNC(=O)[C@@H]1CC[C@@H](n2c(-c3ccc4cnccc4c3)nc3ccc(C(=O)NCc4cccc(C(N)=O)c4)cc32)C1` gave a remaining binding of 100% (binding, competition with immobilised ligand; 1 µM).
